According to ChEMBL document CHEMBL4028902, “Azetidine and Piperidine Carbamates as Efficient, Covalent Inhibitors of Monoacylglycerol Lipase” (J Med Chem, 2017):

Key:
[1] = molecular target: T1, Monoglyceride lipase (Homo sapiens) (UniProt Q99685); test: Ratio of Kinact to Ki for human recombinant MAGL using 7-HCA as substrate after 60 mins by fluorescence assay
T1 sequence (whole entry): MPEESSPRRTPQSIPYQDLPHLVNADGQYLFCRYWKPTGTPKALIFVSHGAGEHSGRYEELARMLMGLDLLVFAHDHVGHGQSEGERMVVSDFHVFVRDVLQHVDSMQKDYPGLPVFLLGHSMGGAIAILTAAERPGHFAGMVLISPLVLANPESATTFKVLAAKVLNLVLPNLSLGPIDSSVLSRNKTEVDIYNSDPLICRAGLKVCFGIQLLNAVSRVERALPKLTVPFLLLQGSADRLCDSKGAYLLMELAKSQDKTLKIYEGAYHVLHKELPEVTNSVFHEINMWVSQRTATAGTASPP
How it was run: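 Run as the MAGL 7-HCA assay, but substrate added with no preincubation (T = 0), fluorescence read every minute at decreasing compound concentrations to give progress curves. kobs from each curve; kinact/KI from a plot of kobs against compound concentration.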

[2] = molecular target: T2, Monoacylglycerol lipase ABHD6 (Homo sapiens) (UniProt Q9BV23); test: Inhibition of human ABHD6 at 1 to 10 uM relative to control
T2 sequence (whole entry): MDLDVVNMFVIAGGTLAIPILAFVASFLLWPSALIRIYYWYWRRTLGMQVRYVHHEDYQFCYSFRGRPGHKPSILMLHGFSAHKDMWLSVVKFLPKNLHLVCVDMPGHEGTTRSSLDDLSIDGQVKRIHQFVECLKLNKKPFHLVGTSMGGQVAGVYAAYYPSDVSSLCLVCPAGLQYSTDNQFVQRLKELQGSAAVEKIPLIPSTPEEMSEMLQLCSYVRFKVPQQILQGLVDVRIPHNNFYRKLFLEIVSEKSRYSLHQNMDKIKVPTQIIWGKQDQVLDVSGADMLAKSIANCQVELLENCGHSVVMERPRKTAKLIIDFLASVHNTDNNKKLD

[3] = Tmax in C57Bl6 mouse at 10 mg/kg, sc; type: ADME, organism-based; details: in vivo
How it was run: (§1)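 Subcutaneous dosing of C57Bl6 mice in DMSO/Cremophor/saline (5:5:90). Plasma (NaF/K2EDTA tubes) and cerebellum collected at 0.5–24 h, 3 mice per time point. Cerebellum diluted 1:4 (w/v) with water and homogenized; samples deproteinated with methanol/acetonitrile plus internal standard, then HPLC-MS/MS. LLOQ 1.0 ng/mL plasma, 0.5 ng/mL brain homogenate. PK parameters by noncompartmental analysis.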

[4] = molecular target: T3, Platelet-activating factor acetylhydrolase (Homo sapiens) (UniProt Q13093); test: Inhibition of human PLA2G7 at 1 to 10 uM relative to control
T3 sequence (whole entry): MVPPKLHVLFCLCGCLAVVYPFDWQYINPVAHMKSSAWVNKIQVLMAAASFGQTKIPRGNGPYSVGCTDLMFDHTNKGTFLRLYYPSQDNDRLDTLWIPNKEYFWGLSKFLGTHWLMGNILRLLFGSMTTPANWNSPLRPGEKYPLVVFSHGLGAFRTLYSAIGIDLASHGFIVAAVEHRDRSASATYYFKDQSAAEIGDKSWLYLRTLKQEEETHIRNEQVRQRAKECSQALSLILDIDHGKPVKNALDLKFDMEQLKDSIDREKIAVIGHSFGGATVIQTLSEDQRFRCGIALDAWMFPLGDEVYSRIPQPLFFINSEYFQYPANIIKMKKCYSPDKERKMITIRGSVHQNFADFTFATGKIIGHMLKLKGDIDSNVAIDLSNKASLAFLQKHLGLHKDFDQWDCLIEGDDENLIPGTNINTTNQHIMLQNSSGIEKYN

Cocaine esterase = molecular target: T4, Cocaine esterase (Homo sapiens, UniProt O00748); test: Inhibition of human CES2 at 1 to 10 uM relative to control
T4 sequence (O00748 whole entry): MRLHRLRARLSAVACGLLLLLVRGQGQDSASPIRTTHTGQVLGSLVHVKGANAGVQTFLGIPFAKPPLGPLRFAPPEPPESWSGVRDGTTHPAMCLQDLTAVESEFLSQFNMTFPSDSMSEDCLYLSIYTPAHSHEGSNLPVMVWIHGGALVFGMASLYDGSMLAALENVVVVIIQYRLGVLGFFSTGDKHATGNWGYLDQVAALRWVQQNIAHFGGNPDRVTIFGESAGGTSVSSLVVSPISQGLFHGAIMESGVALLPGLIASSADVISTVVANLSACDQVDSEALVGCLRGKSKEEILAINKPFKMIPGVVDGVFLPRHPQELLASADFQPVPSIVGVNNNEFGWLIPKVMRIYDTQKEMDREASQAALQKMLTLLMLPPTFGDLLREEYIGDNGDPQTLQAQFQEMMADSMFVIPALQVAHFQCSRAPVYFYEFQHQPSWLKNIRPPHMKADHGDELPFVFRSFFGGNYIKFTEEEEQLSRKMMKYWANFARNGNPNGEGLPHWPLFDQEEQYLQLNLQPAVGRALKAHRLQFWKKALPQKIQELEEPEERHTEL

[5] = molecular target: T1, Monoglyceride lipase (Homo sapiens); test: Inhibition of human recombinant MAGL at 1 to 10 uM using 7-HCA as substrate preincubated for 30 mins followed by substrate addition measured after 60 mins by fluorescence assay relative to control
Monoglyceride lipase = molecular target: T5, Monoglyceride lipase (Homo sapiens, UniProt Q99685); test: Inhibition of human recombinant MAGL using 7-HCA as substrate preincubated for 30 mins followed by substrate addition measured after 60 mins by fluorescence assay
T5 sequence (Q99685 whole entry): T1 sequence (whole entry)
How it was run: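 Reaction started with 7-HCA (5 μM final), run 60 min, fluorescence Ex/Em 340/465. Percent inhibition versus no-compound and full-inhibition controls; IC50 from four-parameter fit.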

[6] = molecular target: T6, Fatty-acid amide hydrolase 1 (Homo sapiens) (UniProt O00519); test: Inhibition of human recombinant FAAH at 10 uM using arachidonoyl-AMC as substrate preincubated for 30 mins followed by substrate addition measured after 60 mins by fluorescence assay relative to control
T6 sequence (whole entry): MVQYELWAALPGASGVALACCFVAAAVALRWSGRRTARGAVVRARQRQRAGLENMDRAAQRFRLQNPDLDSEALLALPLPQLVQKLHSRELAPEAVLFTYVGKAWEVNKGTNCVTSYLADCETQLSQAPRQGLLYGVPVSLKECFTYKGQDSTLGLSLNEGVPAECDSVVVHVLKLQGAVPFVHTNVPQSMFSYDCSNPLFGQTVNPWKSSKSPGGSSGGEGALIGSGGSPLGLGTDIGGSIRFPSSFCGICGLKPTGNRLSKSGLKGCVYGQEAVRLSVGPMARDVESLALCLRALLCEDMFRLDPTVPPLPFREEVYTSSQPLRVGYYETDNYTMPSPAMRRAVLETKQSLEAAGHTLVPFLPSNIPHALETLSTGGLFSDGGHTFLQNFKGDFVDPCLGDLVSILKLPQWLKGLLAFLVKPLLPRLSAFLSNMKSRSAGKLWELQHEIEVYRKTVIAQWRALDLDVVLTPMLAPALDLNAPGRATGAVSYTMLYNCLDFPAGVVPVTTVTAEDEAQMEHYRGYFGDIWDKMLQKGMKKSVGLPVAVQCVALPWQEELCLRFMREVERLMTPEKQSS

[7] = Cmax in C57Bl6 mouse brain at 1 mg/kg, sc; type: ADME, organism-based; set-up: dose 1 mg/kg, route subcutaneous; how it was run: as §1

Ratio [1] [M⁻¹ s⁻¹] | inhibition [2] [%] | Tmax [3] [min] | inhibition [4] [%] | inhibition (INH) (Cocaine esterase) [%] | inhibition [5] [%] | IC50 (Monoglyceride lipase) [nM] | inhibition [6] [%] | Cmax [7] [nM] | Structure (SMILES)
1.14e+06 | > 70 | 30 | > 70 | > 70 | > 70 | 0.18 | > 70 |  | O=C(OC(C(F)(F)F)C(F)(F)F)N1CC(c2ccn(-c3ccccc3)n2)C1
 | > 70 |  |  | > 70 | > 70 | 2 | > 70 | 0.14 | O=C(OC(C(F)(F)F)C(F)(F)F)N1CCC(c2ccn(-c3ccccc3)n2)CC1
